MT1-MMP act inh = inhibitors of human MT1-MMP activation; P50281; hit rate 0.061% among 360,000; HT1080 RFP-PRO-GFP cells, GFP/RFP ratio fluorescence, overnight; percent of plate control window, DMSO zero; GFP/RFP ratio change, % at 20 µM;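 active = GFP/RFP ratio change of at least 30% with cell ATP level not reduced by more than half and red fluorescence within 50% of control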
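Assay system – RFP-PRO-GFP reporter HT1080 cells · Compound dosing – single dose of 20 µM compound, 1% DMSO final · Incubation – overnight compound exposure at 37 °C · Measure – GFP/RFP fluorescence ratio · Benchmarks – DMSO wells and RFP-L50D-GFP cells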
rRNA inh HTS = inhibitors of bacterial rRNA selective over humanized ribosomes. E. coli WT GFP vs humanized-ribosome RFP mutants, fluorescence, 24 h; active compounds read low; DMSO median 0, no signal -100. GFP signal change (wild-type ribosome), % (test concentration not listed). hit rate 1.6% among 350,000. AID 720706;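 active = significant combined selectivity score with lowered wild-type GFP, culture density cut under 30%, mutant RFP and density less affected; inactive = any of these conditions unmet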
hiPSC survival = increases survival of single human iPS cells; hit rate 0.044% among 360,000; hiPSC single-cell survival, ATPlite luminescence; 100% = ROCK inhibitor wells, 0% = DMSO; survival enhancement, % at 20 µM; AID 602274; in the data active = survival enhancement above about 18%;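 also: cells exposed to compounds for 16 hours before the ATP read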
SKN-1 block = C. elegans SKN-1 inhibition. AID 624304. inhibition, % at 21.8 µM. C. elegans VP596 Pgst-4::GFP/RFP ratio, acrylamide-induced, 24 h. hit rate 0.49% among 360,000;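 active = interference check ratio from 0.5 to 1.5 plus GFP to RFP signal ratio inhibition reaching or exceeding a fixed threshold, cut at about 30% in these data, passing the limit was not always enough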
DAGLB inhibitor = diacylglycerol lipase beta (human) inhibition. inhibition, % at 5.17 µM. HEK293T DAGLB membrane lysate, EnzChek fluorogenic substrate. hit rate 0.059% among 340,000. AID 504411; in the data active = inhibition above about 34%;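 also: 0% = enzyme with vehicle and 100% = wells lacking enzyme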
Target sequence (Q8NCG7 whole entry, looked up): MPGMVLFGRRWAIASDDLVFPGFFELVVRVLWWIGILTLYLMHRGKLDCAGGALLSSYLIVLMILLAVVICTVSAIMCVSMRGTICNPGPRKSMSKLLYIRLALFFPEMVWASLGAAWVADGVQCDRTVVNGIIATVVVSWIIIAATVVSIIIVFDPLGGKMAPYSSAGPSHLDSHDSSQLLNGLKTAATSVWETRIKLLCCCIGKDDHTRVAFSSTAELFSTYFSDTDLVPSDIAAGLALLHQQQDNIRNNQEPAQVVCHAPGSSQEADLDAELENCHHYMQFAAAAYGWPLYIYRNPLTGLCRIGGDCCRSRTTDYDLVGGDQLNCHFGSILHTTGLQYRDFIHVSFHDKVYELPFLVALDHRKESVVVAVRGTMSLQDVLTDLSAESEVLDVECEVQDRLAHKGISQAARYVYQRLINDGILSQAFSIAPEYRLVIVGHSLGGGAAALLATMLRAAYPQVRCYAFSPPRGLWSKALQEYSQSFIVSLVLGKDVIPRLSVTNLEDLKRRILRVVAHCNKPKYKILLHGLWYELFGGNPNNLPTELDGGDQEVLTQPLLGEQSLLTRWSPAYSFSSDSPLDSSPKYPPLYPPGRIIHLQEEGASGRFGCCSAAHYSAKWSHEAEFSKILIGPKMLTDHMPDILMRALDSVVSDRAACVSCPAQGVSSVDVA
Cneo AK release = Cryptococcus neoformans lysis via adenylate kinase release; hit rate 0.2% among 360,000; lysis activity, % at 15 µM; C. neoformans lysis, adenylate kinase release luminescence, 4 h; normalised: neutral wells 0, clomiphene wells 100;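 active = mean lysis activity across replicates of at least 80%, whatever share of replicates individually reach that level; inactive = mean lysis activity below 80%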
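Material: C. neoformans cells | Amount: Yeast cell density of 5 × 10^6 cells/mL | Medium: Fresh YPD growth medium | Dosing: Single dose | Times: Static 4 h at 37 °C with compound, 1 h detection | Detection: AK luminescence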
An asterisk follows results filed as active; nt = not tested or not shown; ! = not confirmed by another sample. This is a sample that favours compounds with a hit; in the whole collection about 1.8% have one here.

SMILES	MT1-MMP act inh	rRNA inh HTS	hiPSC survival	SKN-1 block	DAGLB inhibitor	Cneo AK release
CCCC#Cc1ccc2c(c1)O[C@H](CN(C)CCC)[C@H](C)CN([C@@H](C)CO)S2(=O)=O	nt	1.0	nt	nt	nt	102.6*
Cc1ccccc1-n1c(-c2ccc3ccccc3n2)n[nH]c1=S	0.3	-32.6*	-0.1	-5.0	4.3	1.8
O=C(C[C@@H]1CC[C@@H](NC(=O)Nc2ccccc2F)[C@@H](CO)O1)NCc1ccc(F)cc1	nt	3.0	nt	nt	nt	nt
CC(=O)N1[C@@H]2c3ccc(C4=CCCCC4)c(=O)n3C[C@H]1[C@H](CO)[C@H]2C(=O)NC1CCC1	nt	3.2	nt	nt	nt	-0.1
CCC(=O)N1CC2(C1)[C@@H](c1ccccc1)[C@H](CO)N2C(=O)NC(C)C	nt	1.3	nt	nt	nt	nt
O=C(COc1ccccc1/C=C\c1[nH]c(=O)[nH]c(=O)c1[N+](=O)[O-])Nc1ccccc1	-0.7	-31.1*	-0.5	-0.7	12.2	nt
Cc1noc(C)c1S(=O)(=O)Nc1ccc2c(c1)C(=O)N([C@H](C)CO)C[C@H](C)[C@H](CN(C)Cc1ccncc1)O2	nt	-3.2	nt	nt	nt	91.0*
COc1ccc(S(=O)(=O)N(C)CC(=O)NCCc2ccccc2)cc1OC	-3.3	6.6	-0.5	-1.6	1.3	0.2
COc1ccccc1C(c1c(N)n(C)c(=O)n(C)c1=O)C(C)[N+](=O)[O-] (stereo not drawn)	4.0	13.0	-0.6	7.7	nt	0.0
CCCNC(=O)C[C@@H]1CC[C@H]2[C@H](COc3ccc(NC(=O)c4ccc(C(F)(F)F)cc4)cc3C(=O)N2C)O1	nt	-3.0	nt	nt	nt	-1.2
COc1cccc(NC(=O)CN2CCc3ccccc3C2)c1	-1.0	-2.2	-0.6	35.5*	-2.6	0.0
Cc1noc(C)c1NC(=O)N(C)C[C@@H]1Oc2ccc(NS(=O)(=O)c3c(C)noc3C)cc2C(=O)N([C@@H](C)CO)C[C@H]1C	nt	0.7	nt	nt	nt	nt
CCO[C@H]1OC(C(=O)N2CCN(Cc3ccccc3)CC2)=C[C@@H](c2ccccc2)[C@@H]1CCCO	-1.2	-32.0*	-2.7	-1.8	1.0	-4.3
C/C=C/c1ccc([C@H]2[C@@H](CO)N(C(=O)CC)C23CN(S(=O)(=O)CC)C3)cc1	nt	2.2	nt	nt	nt	nt
O=C(c1ccc(-c2ccc([N+](=O)[O-])cc2)o1)N1CCCCC1	5.2	3.0	-1.7	15.2	1.8	-2.2
CC(OC(=O)c1ccc(S(=O)(=O)N2CCCCC2)cc1)C(=O)Nc1ccc(C(N)=O)cc1 (stereo not drawn)	-2.5	15.3	40.0*	3.2	-1.7	-2.4
CO[C@@H]1CN(C)C(=O)c2cc(NS(=O)(=O)c3cccc(C)c3)ccc2OC[C@@H](C)NC[C@H]1C	nt	2.8	nt	nt	nt	103.9*
Cc1nonc1C(=O)N/N=C/c1ccncc1	0.3	5.2	-2.4	-10.3	0.1	0.2
CCn1nc(NS(=O)(=O)c2ccccc2[N+](=O)[O-])c2cc3ccc(C)cc3nc21	-1.6	nt	-0.1	-13.9	5.5	15.8
COc1ccc(NC(=O)N(C)C[C@H]2Oc3ccc(NC(=O)NC4CCCCC4)cc3CC(=O)N([C@H](C)CO)C[C@@H]2C)cc1	nt	-3.6	nt	nt	nt	-2.5
Oc1cccc(/C=N/Nc2cccc3cccnc23)c1	-4.2	-35.0*	-2.8	10.6	1.6	10.9
CCCNC(=O)[C@@H]1[C@@H](CO)[C@@H]2Cn3c(ccc(-c4ccccc4F)c3=O)[C@H]1N2C(=O)CC	nt	5.2	nt	nt	nt	-2.2
O=C(CCc1ccccc1)c1ccc2c(c1)OCCCO2	-1.3	nt	-1.4	-23.4	-23.9	-3.0
CCCNC(=O)N1[C@H](CO)[C@@H](c2ccc(C3=CCCC3)cc2)[C@@H]1CN(C)C(C)=O	nt	-5.3	nt	nt	nt	87.3*
C[C@@H]1CN([C@@H](C)CO)C(=O)c2cc(C3=CCCC3)cnc2O[C@@H]1CN(C)C(=O)c1ccccn1	nt	1.2	nt	nt	nt	-0.5
SMILES	MT1-MMP act inh	rRNA inh HTS	hiPSC survival	SKN-1 block	DAGLB inhibitor	Cneo AK release
Oc1c(Br)cc(Br)cc1CNc1cccc2cccnc12	-3.7	-22.5*	-0.7	9.5	18.1	0.8
CN1C(=O)c2ccccc2OC1(C)Cc1ccccc1 (stereo not drawn)	0.0	-20.8*	-0.3	-0.6	-5.9	nt
CCn1c(SCC(=O)N2CCCCC2)nc2c(c1=O)SCC2	-1.5	6.3	2.3	-9.6	1.1	3.2
CCc1ccc(C2C(C#N)=C(N)N(N(C)C)C3=C2C(=O)CCC3)cc1 (stereo not drawn)	-0.4	1.4	-0.1	36.2*	1.9	-0.8
CCOC(=O)c1c(C)nc(C)c(C(=O)OCC)c1-c1ccc(OC)cc1	-0.8	-38.0*	-2.6	6.9	-5.6	1.4
C[C@@H]1CN([C@@H](C)CO)S(=O)(=O)c2ccc(Br)cc2O[C@@H]1CN(C)Cc1ccc2c(c1)OCO2	nt	-34.5*!	nt	nt	nt	-2.2
Fc1ccc(N2CCN(c3cnc4ccccc4n3)CC2)cc1	-0.1	0.5	-0.2	63.0*	-2.1	-0.9
COc1cccc(NC(=O)CN(C)CC(=O)Nc2ccc(Br)cc2)c1	-2.0	-34.3*	-0.3	3.0	-1.4	nt
CCOC(=O)c1c(C)[nH]c(C(=O)OCC(=O)N2CCN(S(=O)(=O)c3ccccc3)CC2)c1C	-3.3	nt	-3.0	42.2*	-4.4	-0.7
C[C@@H]1CN([C@H](C)CO)C(=O)c2cc(/C=C/c3ccccc3)cnc2O[C@H]1CN(C)Cc1ccncc1	nt	-5.0	nt	nt	nt	-0.6
CN(C)c1ccc(/C=N/NC(=O)CN(c2ccccc2Cl)S(C)(=O)=O)cc1Br	-1.3	nt	1.6	35.5*	2.7	-0.2
CN1CCN(CCC(=O)Nc2ccc(OCc3ccccc3)cc2)CC1	0.6	nt	-1.4	-12.3	-1.4	0.2
COc1cccc(OC)c1OCCCCc1c(C)n[nH]c1C	-4.4	-23.9*	-1.7	1.9	0.9	nt
COc1cc(/C=N/Nc2cccc3cccnc23)cc(OC)c1O	-5.6	-25.8*	-2.7	0.9	3.3	nt
Cc1cccc(OCC(=O)NCC(=O)N/N=C/c2ccc(O)cc2O)c1	3.2	-30.2*	-0.4	3.9	4.8	nt
Cc1cc(C)cc(NC(=O)CCc2c(C)nn(-c3ccc(N4CCCCC4)nn3)c2C)c1	7.2	12.7	0.8	20.4	0.1	-0.7
O=C(N1CCN(Cc2ccc3c(c2)OCO3)CC1)C(Cl)(Cl)Cl	-3.6	-18.8*	-0.1	12.5	-5.4	-1.1
CCN(CC)C(=O)Oc1nnc(SC(C)C)n1-c1ccc(Cl)cc1	0.2	-29.0*	-0.6	-3.4	0.6	nt
COC(=O)C[C@H]1CC[C@H]2[C@@H](COc3ccc(NC(=O)Nc4ccc(C#N)cc4)cc3C(=O)N2C)O1	nt	-2.5	nt	nt	nt	nt
COCC#Cc1ccc2c(c1)O[C@@H](CN(C)C)[C@@H](C)CN([C@H](C)CO)S2(=O)=O	nt	-3.7	nt	nt	nt	6.4
CS(=O)(=O)N1N=C(c2ccc(Br)cc2)CC1c1ccc2c(c1)OCO2 (stereo not drawn)	-26.3	nt	-0.2	36.6	-2.3	0.4
CNC[C@H]1OCCCC[C@@H](C)Oc2ccc(NC(=O)Nc3ccc(OC)cc3)cc2C(=O)N([C@H](C)CO)C[C@@H]1C	nt	3.5	nt	nt	nt	nt
COc1ccc2c3c(n(C)c2c1)[C@@H](CO)N(Cc1cc(F)ccc1F)CC31CCN(C(=O)C2CC2)CC1	nt	3.5	nt	nt	nt	nt
Cc1ccc(S(=O)(=O)N(C)CC(=O)NCCCc2ccccc2)cc1	0.0	-24.2*	0.0	15.2	-2.4	0.7

High-throughput results from PubChem.
